CaV13 FRET inh – Primary screen for inhibitors of IQ motif and Ca2+-dependent inactivation inhibitor domain binding in CACNA1D, Förster resonance energy transfer in living cells, … | HEK cells, CFP/YFP FRET ICDI-IQ, plate reader, 10 min; percent FRET-ratio fall versus neutral wells | inhibition, % at 12.3 µM | 340,000 tested, 0.098% active | AID 743397;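 active means mean replicate inhibition of at least 30% and at least 1% of replicates passing that level; inconclusive means only one of the two criteria is met; inactive means neither criterion is met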
LANA-H2A inh – blocks KSHV LANA binding to histone H2A/H2B. Q9QR71. 320,000 tested, 0.6% active. inhibition, % (test concentration not listed). cell-free LANA-H2A/H2B peptide, fluorescence polarization; in the data active means inhibition mostly above about 10%, no sharp cut-off; inactive means mostly below about 6.7%
Runt-CBFb FRET – Runt domain-CBFb interaction inhibition; Q01196+Q13951; Cerulean-Runt/Venus-CBFb FRET ratio 530/480, 1 h; inhibition, % at 20 µM; 220,000 tested, 0.46% active; AID 1496;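 active means inhibition over about 50% at 20 µM in the single-dose screen, limit read from the data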
Target sequence (Q01196 whole entry, looked up, the tested form may be a part): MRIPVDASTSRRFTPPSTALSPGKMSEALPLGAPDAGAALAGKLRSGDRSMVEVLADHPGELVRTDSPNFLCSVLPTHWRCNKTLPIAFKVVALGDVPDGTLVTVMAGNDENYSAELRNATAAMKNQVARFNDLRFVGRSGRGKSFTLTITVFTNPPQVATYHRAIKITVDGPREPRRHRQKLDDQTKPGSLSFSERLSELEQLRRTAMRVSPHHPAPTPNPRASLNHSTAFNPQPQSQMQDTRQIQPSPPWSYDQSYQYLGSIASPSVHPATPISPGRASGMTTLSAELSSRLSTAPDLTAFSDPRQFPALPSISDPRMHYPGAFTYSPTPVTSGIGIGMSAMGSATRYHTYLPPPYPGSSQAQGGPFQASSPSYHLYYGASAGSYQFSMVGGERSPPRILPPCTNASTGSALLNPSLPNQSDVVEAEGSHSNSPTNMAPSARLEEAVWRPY
Target sequence (Q13951 whole entry, looked up, the tested form may be a part): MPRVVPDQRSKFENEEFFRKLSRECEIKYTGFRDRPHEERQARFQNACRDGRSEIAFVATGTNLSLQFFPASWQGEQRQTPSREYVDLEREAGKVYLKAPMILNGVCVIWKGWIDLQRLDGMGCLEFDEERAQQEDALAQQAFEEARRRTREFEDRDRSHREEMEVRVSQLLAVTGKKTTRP
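Schedule: protein complex preformed 1 h, compound exposure 1 h, room temperature, dark; test system: Cerulean-labeled Runt domain protein; amount: 100 nM per protein; buffer or medium: Tris 50 mM pH 7.5, KCl, K2SO4, 0.01% BSA; read-out: loss of energy transfer signal; detection: FRET fluorescence; controls: 5 µM unlabeled CBFb as full-inhibition high control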
RanGTP-Imp inh – disruptors of Ran-importin-beta complex formation – biochemical, FRET, CFP-Ran, YFP-importin-beta, homogeneous, primary screen. AID 2216. 300,000 tested, 1.1% active. inhibition, % (no concentration beside the values). cell-free CFP-Ran/YFP-importin-beta FRET ratio;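 active means more than half of the replicate wells show a fall in the fluorescence ratio signal beyond about 16%, limit read from the data, passing the limit was not always enough; inconclusive means exactly half of the replicate wells pass the set limit; inactive means fewer than half of replicates pass the limit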
Runt-SMMHC FRET – Runt domain-CBFb-SMMHC interaction inhibition; Cerulean-Runt/Venus-CBFb-SMMHC FRET ratio 530/480, 1 h; inhibition, % at 20 µM; 220,000 tested, 0.74% active;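 active means mean inhibition across duplicate retests at 20 µM reaching about 50%, limit read from the data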;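 further: inhibitors lower the FRET ratio by blocking Runt binding to CBFb-SMMHC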
HDAC3 inhib – blocks human histone deacetylase 3; recombinant HDAC3, fluorogenic peptide/trypsin coupled, fluorescence; inhibition, % at 8.3 µM; 320,000 tested, 0.15% active; AID 2718; in the data active means inhibition above about 26%, passing the limit was not always enough; inconclusive means no clear call, values can overlap the other calls
YIC counter – counter-screen YIC FRET for RanGTP-importin-beta inhibitors | IC50, µM | 1,000 tested, 40% active | Purified YIC probe, intramolecular FRET ratio YFP/CFP | shares compounds with RanGTP-Imp inh | AID 435026;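 active means fitted half-maximal inhibitory concentration no more than tenfold above the top dose tested; inconclusive means flat fit with 30 to 70% activity, or poor fit; inactive means half-maximal concentration beyond tenfold above the top dose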
A number is an active result; i = inactive; ? = inconclusive; nt = no result given. An excerpt weighted towards active compounds, which were near 1.9% of everything screened.

SMILES	CaV13 FRET inh	LANA-H2A inh	Runt-CBFb FRET	RanGTP-Imp inh	Runt-SMMHC FRET	HDAC3 inhib	YIC counter
COC(=O)Cc1c(C)c2ccc(O)c(CNCc3ccc(OC)c(OC)c3)c2oc1=O	i	i	nt	33	nt	i	7.3
N#Cc1ccc(NC(=O)Nc2ccc(Cl)cc2)cc1	i	i	i	i	i	i	nt
COc1ccc(-c2csc(Nc3ncccc3C)n2)cc1OC	nt	i	i	i	i	i	nt
COc1cc(NC(=O)Cn2ncc(Cl)c(Cl)c2=O)c(C)cc1[N+](=O)[O-]	i	nt	i	27	i	nt	i
Cc1ccc(-c2nnn(CC(=O)N(c3ccccc3)C(C(=O)NCC3CCCO3)c3ccc(Cl)cc3)n2)cc1 (stereo not given)	i	i	i	21	i	i	i
CCOc1ccccc1C(=O)NCC(=O)OCc1c(C)noc1C	i	i	i	i	i	i	nt
Cc1ccc(Cn2c(=N)c(C(=O)NCCN3CCOCC3)cc3c(=O)n4ccccc4nc32)cc1	i	i	nt	i	nt	i	nt
COc1ccc(-c2cc(C(F)(F)F)n3nc(N)nc3n2)cc1	i	i	i	27	59	i	21
COc1ccc2cc(C(C)=O)c(=O)oc2c1	i	i	i	19	62	i	35
COC(=O)c1c(NC(=O)c2ccc([N+](=O)[O-])o2)sc2c1CCN(C(C)C)C2	i	i	nt	16	nt	i	i
CCCc1cc(=O)oc2c(CN3CCCC3)c(O)c(Cl)cc12	i	i	98	62	160	i	27
CCOC(=O)C1=C(C)Nc2sc(C(=O)c3ccc(C)cc3)c(N)c2C1c1ccc(C(=O)OC)cc1 (stereo not given)	i	i	i	i	i	i	nt
Cc1ccc(-n2c(O)c(C=Nc3ccc4c(c3)OCO4)c3ccccc3c2=O)cc1C	i	i	i	19	i	i	28
Cc1c(/C=N\NC(=O)C2COc3ccccc3O2)c2ccccc2n1C (stereo not given)	i	i	i	23	i	i	i
COc1ccccc1NS(=O)(=O)c1cc(N=N/C(C(=O)Nc2ccc(Cl)cc2)=C(/C)O)ccc1C	i	i	nt	nt	nt	i	nt
COc1ccc(OC)c(N(CC(=O)N2CCOCC2)S(C)(=O)=O)c1	i	i	nt	i	nt	i	nt
CC1CCN(c2cc(=O)n(C3CCCCC3)c(=O)[nH]2)CC1	i	i	i	31	i	i	i
CCCN(CCO)Cc1cccc(Br)c1	i	i	i	20	i	i	i
CCOC(=O)C/C(=N\Nc1ncnc2ccccc12)c1ccccc1	i	i	nt	23	nt	i	i
COC(=O)Cn1c(=O)c2c(nc3n2CCCN3CCc2ccccc2)n(C)c1=O	i	i	nt	25	nt	i	i
COC(=O)C1=C(O)/C(=C\c2cc(C)n(-c3ccccc3C)c2C)N=C1C	i	i	i	20	i	i	44
CC1(C)Cc2ccccc2C(C(=O)c2ccccc2)=N1	i	i	nt	i	nt	i	nt
O=C(CNC(=O)c1ccc(Cl)cc1)c1ccc(Br)cc1	i	i	nt	i	nt	i	nt
CC1=NN(C(=O)Cn2nc([N+](=O)[O-])cc2C)C(O)(C(F)(F)F)C1 (stereo not given)	i	i	i	18	i	i	i
Cc1ccc(N2CCCn3c2cc(C)c(C#N)c3=O)cc1C	i	i	i	?	i	i	nt
SMILES	CaV13 FRET inh	LANA-H2A inh	Runt-CBFb FRET	RanGTP-Imp inh	Runt-SMMHC FRET	HDAC3 inhib	YIC counter
O=C(NC(=S)Nc1cccc2ncccc12)c1ccco1	i	i	i	i	i	i	nt
CCCCc1ccc(NC(=O)CN2C(=O)C3CCCCC3C2=O)cc1 (stereo not given)	i	i	nt	i	nt	i	nt
COc1ccc(N2Cc3ccccc3/C2=N\C(=O)Nc2ccccc2)cc1	nt	i	i	17	i	i	i
Cc1cccc(C)c1NC(=O)C1c2cccc[n+]2CC(=O)N1Cc1cccs1 (stereo not given)	i	i	i	23	i	?	i
Fc1ccc(C2=CC(c3cccs3)n3nnnc3N2)cc1 (stereo not given)	i	i	i	i	i	i	nt
Cc1sc2ncn(CC(=O)NCCCC(=O)N3CCN(Cc4ccc5c(c4)OCO5)CC3)c(=O)c2c1C	i	i	i	28	i	i	i
CCOC(=O)c1c(NC(=O)CSc2nnc3c(n2)[nH]c2ccccc23)sc2c1CCN(C)C2	nt	i	nt	24	nt	i	i
Cc1cccc(NC(=S)NCCc2ccccc2)c1C	i	i	nt	i	nt	i	nt
O=C(c1ccco1)[C@@H]1[C@@H]2C(=O)N(c3ccc(Br)cc3)C(=O)[C@@H]2C2c3ccccc3C=CN21 (stereo not given in full)	nt	nt	i	nt	i	nt	nt
CC1CN(Cc2cc(=O)oc3cc(O)ccc23)CC(C)O1 (stereo not given)	i	i	nt	19	nt	i	16
CC(=O)Nc1ccc(S(=O)(=O)NCCC(=O)NC2CCCCCC2)cc1	i	nt	nt	nt	nt	nt	nt
CCN(CC)Cc1c(O)ccc2c(C)c(CC(=O)OC)c(=O)oc12	i	i	117	32	80	i	14
CCN(Cc1ccccc1)C(=O)Cn1cc(S(=O)(=O)NC)c(S(=O)(=O)NC)c1	i	i	nt	i	nt	i	nt
CN(C)/C=C/C(=O)/C=C/c1ccc(Cl)cc1	i	i	i	22	i	i	i
CCOC(=O)c1ccc(NC(=O)CSc2nnc(C3CCCCC3)n2C)cc1	i	i	i	16	i	i	i
CC(=O)N(c1ccc(Cl)cc1)c1c[nH]c2ccccc12	i	i	i	26	i	i	i
O=c1cc(N2CCC(Cc3ccccc3)CC2)[nH]c(=O)n1C1CCCCC1	i	i	i	22	i	i	i
O=c1cc(CN2CCN(Cc3ccccc3)CC2)c2ccc(O)cc2o1	i	i	nt	38	nt	i	10
O=c1cc(N2CCc3ccccc3C2)[nH]c(=O)n1C1CCCCC1	nt	i	i	54	i	i	i
Clc1ccc(/C=C\c2nccc3c2[nH]c2ccccc23)cc1	i	nt	i	28	i	nt	8.6
N#Cc1c(N)[nH]c(=S)c(C#N)c1-c1ccccc1	i	i	i	31	i	i	i
Cc1cc(NC(=O)c2ccccc2Cl)ccc1NC(=O)c1ccccc1Cl	i	i	nt	i	nt	i	nt
CCCCc1cc(=O)oc2cc(OCC(=O)N3CCc4ccccc43)ccc12	i	i	i	i	i	i	nt
O=C(NNC(=S)NC(=O)c1ccccc1[N+](=O)[O-])c1ccccc1O	i	i	i	19	i	i	i

Compound activity as filed in PubChem BioAssay.
